This note sets out measurements from ChEMBL document CHEMBL1131460, “2-substituted (2SR)-2-amino-2-((1SR,2SR)-2-carboxycycloprop-1-yl)glycines as potent and selective antagonists of group II metabotropic glutamate receptors. 2. Effects of aromatic substitution, pharmacological characterization, and bioavailability” (J Med Chem, 1998).

Assay [1] is described as follows: Binding affinity for Group II Metabotropic glutamate receptor was measured using [3H]glutamate in rat forebrain membranes. It is filed as cell membranes, Membrane. The gist of the method: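 ACPD-sensitive [³H]glutamate binding to group II mGluRs in rat forebrain membranes, reported as IC50. Most values are single-point determinations; others are averages of two or three determinations. Values in parentheses are percent radioligand displacement at 1 μM.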

The target of assay [2] is T1, Metabotropic glutamate receptor 3 (Homo sapiens, UniProt Q14832). Kind of assay: Effect on 1S,3R-ACPD-induced inhibition of forskolin stimulated cyclic-AMP in RGT cells expressing human Metabotropic glutamate receptor 3. In kind it is functional, cell-based.
T1 sequence (Q14832 whole entry): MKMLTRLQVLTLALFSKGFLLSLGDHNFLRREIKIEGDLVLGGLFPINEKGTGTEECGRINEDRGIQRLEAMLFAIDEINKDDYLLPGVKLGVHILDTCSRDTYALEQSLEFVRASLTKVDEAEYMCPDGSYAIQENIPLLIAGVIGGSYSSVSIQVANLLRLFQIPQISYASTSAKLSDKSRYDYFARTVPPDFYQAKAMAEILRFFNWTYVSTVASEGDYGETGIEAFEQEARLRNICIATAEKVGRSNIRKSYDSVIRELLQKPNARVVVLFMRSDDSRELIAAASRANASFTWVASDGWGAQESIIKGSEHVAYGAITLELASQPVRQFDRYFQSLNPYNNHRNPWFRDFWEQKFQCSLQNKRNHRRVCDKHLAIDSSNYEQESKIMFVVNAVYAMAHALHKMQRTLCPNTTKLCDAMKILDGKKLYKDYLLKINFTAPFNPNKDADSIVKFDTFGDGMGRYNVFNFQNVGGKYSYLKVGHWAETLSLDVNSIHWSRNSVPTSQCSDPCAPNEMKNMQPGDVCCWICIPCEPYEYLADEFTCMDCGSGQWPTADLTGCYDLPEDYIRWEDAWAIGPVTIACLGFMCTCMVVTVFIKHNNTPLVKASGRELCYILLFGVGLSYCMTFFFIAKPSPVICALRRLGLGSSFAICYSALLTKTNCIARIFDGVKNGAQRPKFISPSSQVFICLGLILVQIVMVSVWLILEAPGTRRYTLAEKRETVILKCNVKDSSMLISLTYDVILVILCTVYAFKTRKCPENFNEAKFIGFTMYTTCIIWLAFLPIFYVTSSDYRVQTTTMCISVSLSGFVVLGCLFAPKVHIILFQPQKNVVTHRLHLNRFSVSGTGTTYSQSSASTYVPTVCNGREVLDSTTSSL
The target in assay [3] is T2, Metabotropic glutamate receptor 2 (Homo sapiens, UniProt Q14416). Kind of assay: Effect on 1S,3R-ACPD-induced inhibition of forskolin stimulated cyclic-AMP in RGT cells expressing human Metabotropic glutamate receptor 2. It is filed as functional, cell-based.
T2 sequence (Q14416 whole entry): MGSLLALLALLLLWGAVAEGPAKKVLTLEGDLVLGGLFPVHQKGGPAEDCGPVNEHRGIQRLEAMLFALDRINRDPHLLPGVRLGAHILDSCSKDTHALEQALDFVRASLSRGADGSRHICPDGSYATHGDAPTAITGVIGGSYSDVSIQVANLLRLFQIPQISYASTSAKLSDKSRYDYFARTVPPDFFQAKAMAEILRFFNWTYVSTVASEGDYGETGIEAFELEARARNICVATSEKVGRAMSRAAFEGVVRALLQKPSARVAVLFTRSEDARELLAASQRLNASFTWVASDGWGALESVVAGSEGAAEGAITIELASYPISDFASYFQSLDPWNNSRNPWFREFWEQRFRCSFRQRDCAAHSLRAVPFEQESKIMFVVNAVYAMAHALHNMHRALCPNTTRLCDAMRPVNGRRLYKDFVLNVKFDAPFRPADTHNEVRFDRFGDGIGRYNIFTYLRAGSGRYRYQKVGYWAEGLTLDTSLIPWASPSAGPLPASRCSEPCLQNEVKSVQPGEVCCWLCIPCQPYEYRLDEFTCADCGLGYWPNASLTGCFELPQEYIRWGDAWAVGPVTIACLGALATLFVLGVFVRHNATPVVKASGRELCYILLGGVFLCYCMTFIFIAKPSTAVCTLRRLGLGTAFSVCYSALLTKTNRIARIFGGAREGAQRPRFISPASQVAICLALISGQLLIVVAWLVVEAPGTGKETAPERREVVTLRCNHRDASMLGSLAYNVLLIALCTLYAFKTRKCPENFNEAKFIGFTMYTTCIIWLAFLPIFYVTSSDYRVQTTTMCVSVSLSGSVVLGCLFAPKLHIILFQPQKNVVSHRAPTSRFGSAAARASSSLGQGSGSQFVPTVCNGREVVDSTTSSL
For assay [4], the target named is T2, Metabotropic glutamate receptor 2. Kind of assay: Compound was tested its ability to block 1S,3R-ACPD-induced inhibition of forskolin stimulated cyclic-AMP in RGT cells transfected with human Metabotropic glutamate receptor 2; Agonist. In kind it is functional, cell-based. A digest of the protocol:
(§1)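 RGT cells transfected with human mGluR2 or mGluR3 were used. Forskolin-stimulated cyclic AMP was inhibited by (1S,3R)-ACPD, and compounds were tested for antagonism of this inhibition, giving IC50.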

In assay [5] the target is T1, Metabotropic glutamate receptor 3. Kind of assay: Compound was tested its ability to block 1S,3R-ACPD-induced inhibition of forskolin stimulated cyclic-AMP in RGT cells transfected with human Metabotropic glutamate receptor 3; Agonist. In kind it is functional, cell-based. The gist of the method: as §1

Where only a bound is given, the exact number is not on record here.

By IC50 is commonly meant the midpoint of a concentration-inhibition curve. Lower therefore signals inhibition by little substance.

`N[C@@](CCc1ccccc1O)(C(=O)O)C1C[C@@H]1C(=O)O` (some centres undefined) yielded an IC50 in assay [1] of 0.22 µM. This counts as sub-micromolar.
For the compound `COc1cccc(CC[C@](N)(C(=O)O)C2C[C@@H]2C(=O)O)c1` (some centres undefined), the IC50 was found to be 0.094 µM in assay [1], 0.16 µM in assay [2] and 0.43 µM in assay [3].
Take `N[C@@](CCc1ccc(Cl)cc1)(C(=O)O)C1C[C@@H]1C(=O)O` (some centres undefined): in assay [1], the IC50 is 0.41 µM.
In assay [1], `CSc1cccc(CC[C@](N)(C(=O)O)C2C[C@@H]2C(=O)O)c1` (some centres undefined) gave a half-maximal inhibitory concentration (IC50) of 0.41 µM. In other words, the sub-micromolar range.
Still for that read-out and setting: the value for `CS(=O)(=O)c1cccc(CC[C@](N)(C(=O)O)C2C[C@@H]2C(=O)O)c1` (some centres undefined) [listing 1 of 2 here] was 2.4 µM; that for `N[C@@](CCc1ccc(O)cc1)(C(=O)O)C1C[C@@H]1C(=O)O` (some centres undefined) was 0.3 µM; that for `COc1ccc(CC[C@](N)(C(=O)O)C2C[C@@H]2C(=O)O)cc1` (some centres undefined) was 1.4 µM.
The same measure, in the same setting: then `COc1cccc(CC[C@](N)(C(=O)O)C2C[C@@H]2C(=O)O)c1OC` (some centres undefined), with 4.9 µM.
Turning to `N[C@@](CCc1ccc(C(=O)O)cc1)(C(=O)O)C1C[C@@H]1C(=O)O` (some centres undefined), in assay [1], the IC50 stood at 0.37 µM.
On the same count and under the same terms, the value for `CCCc1cccc(CC[C@](N)(C(=O)O)C2C[C@@H]2C(=O)O)c1` (some centres undefined) was 0.57 µM; that for `N[C@](CC1c2ccccc2Oc2ccccc21)(C(=O)O)C1C[C@H]1C(=O)O` (stereo in doubt; 174) was 4.2 µM.
Still for that read-out and setting: the value for `COc1ccc(CC[C@](N)(C(=O)O)C2C[C@@H]2C(=O)O)cc1OC` (some centres undefined) was 0.46 µM; that for `N[C@@](CCc1ccccc1Oc1ccccc1)(C(=O)O)C1C[C@@H]1C(=O)O` (some centres undefined) was 0.36 µM.
In the case of `N[C@@](CCc1cccc(C(F)(F)F)c1)(C(=O)O)C1C[C@@H]1C(=O)O` (some centres undefined), the IC50 in assay [1] turned out to be 0.14 µM; in assay [2] it was 0.42 µM; in assay [3] it was 0.22 µM.
Compound `Cc1ccccc1CC[C@](N)(C(=O)O)C1C[C@@H]1C(=O)O` (some centres undefined) returned a 50% inhibitory concentration (IC50) in assay [1] of 0.57 µM.
Still for that read-out and setting: then `N[C@@](CCc1c(Cl)cccc1Cl)(C(=O)O)C1C[C@@H]1C(=O)O` (some centres undefined), with 0.71 µM; and `Cc1cccc(CC[C@](N)(C(=O)O)C2C[C@@H]2C(=O)O)c1` (stereo in doubt; 104), with 0.089 µM.
On the same count and under the same terms, the value for `N[C@@](CCc1ccccc1Cl)(C(=O)O)C1C[C@@H]1C(=O)O` (some centres undefined) was 0.26 µM.
Consider `NC(CCc1cccc(C(=O)O)c1)(C(=O)O)[C@H]1C[C@@H]1C(=O)O` (some centres undefined), for which the half-inhibitory concentration (IC50) in assay [1] was 0.077 µM; in assay [2] it was 0.08 µM; in assay [3] it was 1.8 µM.
As to `N[C@@](CCc1cccc(Cl)c1)(C(=O)O)C1C[C@@H]1C(=O)O` (some centres undefined), the IC50 was determined as 0.1 µM in assay [1], 0.18 µM in assay [2] and 0.18 µM in assay [3].
In turn, `N[C@@](CCc1ccccc1C(F)(F)F)(C(=O)O)C1C[C@@H]1C(=O)O` (some centres undefined) yielded an IC50 in assay [1] of 0.48 µM. In other words, the sub-micromolar range.
Take `N[C@@H](C(=O)O)C1C[C@@H]1C(=O)O` (some centres undefined): the figures for the concentration for half-maximal inhibition (IC50) in assay [1], in assay [4] and in assay [5] were 0.47 µM, “Agonist” and “Agonist”, respectively.
`N[C@@](CCc1cccc(F)c1F)(C(=O)O)C1C[C@@H]1C(=O)O` (some centres undefined) came in with a half-inhibitory concentration (IC50) in assay [1] of 0.13 µM.
In assay [1] (Membrane), `NC(CC(c1ccccc1)c1ccccc1)(C(=O)O)[C@@H]1C[C@H]1C(=O)O` (single isomer, unassigned) yielded a Displacement of 0%.
On to `N[C@@](CCc1ccccc1F)(C(=O)O)C1C[C@@H]1C(=O)O` (some centres undefined), for which, in assay [1], the IC50 worked out at 0.31 µM.
Consider `N[C@@](CC1c2ccccc2Oc2ccccc21)(C(=O)O)[C@H]1C[C@@H]1C(=O)O`, for which the IC50 in assay [1] stood at 0.53 µM.
On the same count and under the same terms, the value for `COc1ccc(OC)c(CC[C@](N)(C(=O)O)C2C[C@@H]2C(=O)O)c1` (some centres undefined) was 0.17 µM; that for `N[C@@](CCc1cc(F)ccc1F)(C(=O)O)C1C[C@@H]1C(=O)O` (some centres undefined) was 0.29 µM.
As to `CS(=O)(=O)c1cccc(CC[C@](N)(C(=O)O)C2C[C@@H]2C(=O)O)c1` (some centres undefined) [listing 2 of 2 here], the results for the IC50 in assay [1], in assay [2] and in assay [3] were 0.11 µM, 0.18 µM and 0.19 µM, respectively.
`N[C@@](CCc1ccc(Br)cc1)(C(=O)O)C1C[C@@H]1C(=O)O` (some centres undefined) registered a half-maximal inhibitory concentration (IC50) in assay [1] of 0.68 µM. This counts as sub-micromolar.
`N[C@@](CCc1cc(Cl)cc(Cl)c1)(C(=O)O)C1C[C@@H]1C(=O)O` (some centres undefined) gave an IC50 in assay [1] of 0.029 µM. This IC50 lies about 23-fold lower than the previous one.
Same read-out and setting: then `Cc1cccc(CC[C@](N)(C(=O)O)C2C[C@@H]2C(=O)O)c1` (stereo in doubt; 180), with 0.012 µM.
Turning to `COc1cc(CC[C@](N)(C(=O)O)C2C[C@@H]2C(=O)O)cc(OC)c1` (some centres undefined), the concentration for half-maximal inhibition (IC50) in assay [1] stood at 0.11 µM. Against the preceding compound, the IC50 is about 9.2-fold higher.
Same read-out and setting: the value for `CC(C)(C)c1cccc(CC[C@](N)(C(=O)O)C2C[C@@H]2C(=O)O)c1` (some centres undefined) was more than 10 µM.
In the case of `Nc1cccc(CC[C@](N)(C(=O)O)C2C[C@@H]2C(=O)O)c1` (some centres undefined), the figures for the half-inhibitory concentration (IC50) in assay [2] and in assay [3] were 0.2 µM and 3.1 µM, respectively.
For the compound `N[C@@](CCc1ccc(F)cc1)(C(=O)O)C1C[C@@H]1C(=O)O` (some centres undefined), the results for the IC50 in assay [1], in assay [2] and in assay [3] were 0.022 µM, 0.21 µM and 0.18 µM, respectively.
Consider `Cc1ccc(CC[C@](N)(C(=O)O)C2C[C@@H]2C(=O)O)cc1` (some centres undefined), for which the half-maximal inhibitory concentration (IC50) in assay [1] is 0.59 µM. In other words, the sub-micromolar range.
Regarding `N[C@](CC1c2ccccc2Oc2ccccc21)(C(=O)O)C1C[C@H]1C(=O)O` (stereo in doubt; 173), the half-maximal inhibitory concentration (IC50) in assay [1] was found to be 0.86 µM.
The same measure, in the same setting: the value for `N[C@@](CCc1ccc(F)cc1F)(C(=O)O)C1C[C@@H]1C(=O)O` (some centres undefined) was 0.063 µM.
With `N[C@](CC(c1ccccc1)c1ccccc1)(C(=O)O)[C@H]1C[C@@H]1C(=O)O`, the half-maximal inhibitory concentration (IC50) in assay [1] stood at 0.035 µM; in assay [2], 0.17 µM; in assay [3], 0.22 µM.
`N[C@@](CCc1cccc(-c2ccccc2)c1)(C(=O)O)C1C[C@@H]1C(=O)O` (some centres undefined) showed an IC50 in assay [1] of 0.51 µM.
In assay [1], `N[C@@](CC(c1ccccc1)c1ccccc1)(C(=O)O)[C@H]1C[C@@H]1C(=O)O` registered an IC50 of 2 µM.
Still for that read-out and setting: then `N[C@@](CCc1c(F)c(F)c(F)c(F)c1F)(C(=O)O)C1C[C@@H]1C(=O)O` (some centres undefined), with 0.37 µM; and `N[C@@](CCc1cccc(C2CCCC2)c1)(C(=O)O)C1C[C@@H]1C(=O)O` (some centres undefined), with more than 10 µM; and `N[C@@](CCc1cccc(Br)c1)(C(=O)O)C1C[C@@H]1C(=O)O` (some centres undefined), with 0.069 µM.
Still for that read-out and setting: the value for `N[C@@](CCc1cc(F)cc(F)c1)(C(=O)O)C1C[C@@H]1C(=O)O` (some centres undefined) was 0.021 µM; that for `N[C@@](CCc1ccc(-c2ccccc2)cc1)(C(=O)O)C1C[C@@H]1C(=O)O` (some centres undefined) was 1.5 µM; that for `N[C@@](CCc1ccc(F)c(F)c1)(C(=O)O)C1C[C@@H]1C(=O)O` (some centres undefined) was 0.034 µM.
`COc1ccccc1CC[C@](N)(C(=O)O)C1C[C@@H]1C(=O)O` (some centres undefined): the IC50 in assay [1] came to 0.17 µM.
On the same count and under the same terms, then `N[C@@](CCc1cccc(Oc2ccccc2)c1)(C(=O)O)C1C[C@@H]1C(=O)O` (some centres undefined), with 0.22 µM; and `N[C@@](CCc1ccc(Cl)c(Cl)c1)(C(=O)O)C1C[C@@H]1C(=O)O` (some centres undefined), with 0.067 µM.
The same measure, in the same setting: then `NC(CCc1ccccc1)(C(=O)O)[C@H]1C[C@@H]1C(=O)O` (some centres undefined), with 0.32 µM; and `N[C@@](CCc1ccc(Cl)cc1Cl)(C(=O)O)C1C[C@@H]1C(=O)O` (some centres undefined), with 0.22 µM.
Consider `N[C@@](CCc1cccc(F)c1)(C(=O)O)C1C[C@@H]1C(=O)O` (some centres undefined), for which the 50% inhibitory concentration (IC50) in assay [1] was 0.16 µM. This IC50 and that of the compound before are within 1.5-fold of each other.
Consider `N[C@@](CCc1cccc(O)c1)(C(=O)O)C1C[C@@H]1C(=O)O` (some centres undefined), for which the IC50 in assay [1] was 0.15 µM; in assay [2], 0.26 µM; in assay [3] it was 1 µM.
